This is a sample that favours compounds with a hit; in the whole collection about 9.2% have one here.
HCT116 bCat-KO – primary screen for growth suppressors in beta-catenin knockout HCT116 cells (colon tumor, human) | viability, % at 10 µM | HCT116 beta-catenin knockout viability, CellTiter-Glo, 60 h; active compounds read low | 140,000 tested, 1.5% active | AID 818, 2007;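 active means viability at or under a set limit, the compound median less 4 SD, cut at about 6% in these data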;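 further: 0% = Hyamine 1622 control at 20 µM and 100% = untreated cell control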
HCT116 PTEN-null – growth suppression of PTEN-null HCT116, primary screen, cell-based, CellTiter-Glo. HCT116 PTEN-null viability, 60 h; active compounds read low. viability, % at 10 µM. 140,000 tested, 1.2% active. AID 827, 2007;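 active means viability at or below a set limit, 4 SD under the median of all tested compounds, cut at about 3.7% in these data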;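 further: PTEN knockout HCT116 line with beta catenin targeted HCT116 as companion control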
Autophagy mod – autophagy modulators in MEF cells, primary screen, imaging, high-content, MEF GFP-LC3 | 190,000 tested, 0.98% active | calls only at 10 µM (by protocol) | MEF GFP-LC3 puncta imaging; test concentration mostly 10 µM;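 active means percentage of spot-positive cells more than 3 SD above its plate mean, without a fluorescence outlier flag or 80% toxicity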;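 further: spot-positive cell cutoff set from DMSO-treated cells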
L major viab – Leishmania major promastigote growth inhibition, primary screen | Leishmania major promastigotes, resazurin fluorescence viability | inhibition, % at 10 µM | 200,000 tested, 9% active | AID 1063, 2008; in the data active means inhibition above about 50%;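 further: promastigotes grown with compound for 44 hours at 28 °C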
Dynein transport – inhibitors of GR-EGFP nuclear translocation, primary screen, dynein cargo transport inhibitor project, imaging, high-content, 3617.4 mouse cells. test concentration mostly 20 µM; stimulated with dexamethasone, 1 µM; active compounds read low. z-score, hits read low. 220,000 tested, 0.47% active. AID 1381, 2008;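 active means plate z-score of nuclear minus cytoplasmic receptor signal below a set negative limit, without overly bright fluorescence or cell loss, cut at about -3.5 in these data, passing the limit was not always enough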;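 further: z-score of nuclear minus cytoplasmic ring GR-EGFP intensity difference per well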
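Schedule: 48 h induction, then 1 h compound, then 30 min agonist, 37 °C. Buffer or medium: tetracycline-free induction medium containing charcoal-stripped FBS. Reagent: 1.0 µM final dexamethasone stimulus. Evaluation: nuclear versus cytoplasmic GR-EGFP signal, averaged per well. Signal: high-content fluorescence imaging after fixation.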
The depositor's hits bear a star; i = inactive; . = no result given; + = active, no number.

SMILES | HCT116 bCat-KO | HCT116 PTEN-null | Autophagy mod | L major viab | Dynein transport
COc1ccc(NS(=O)(=O)c2cc([N+](=O)[O-])ccc2N/N=C\c2c(C)[nH]c3ccccc23)cc1 | 13.9 | 3.8* | + | 98.2* | -0.184
CC1(C(=O)NCC2CCCO2)Oc2cccnc2NC1=O (stereo not given) | . | . | i | 8.6 | -0.186
CCOCCCNCc1ccc(OC)c(OC)c1 | 99.0 | 90.6 | i | 79.9* | -0.381
CCOC(=O)c1c(NC(=O)C(=O)N/N=C/c2ccccc2O)sc2c1CCCCC2 | 7.1 | 5.9 | i | 98.7* | -0.228
CCOc1cc(CNCCO)cc(Br)c1OCc1ccc(Cl)cc1Cl | 1.4* | 1.5* | i | 100.7* | 0.241
CC1=C(C(=O)N2CCOCC2)C(c2ccc(OC(F)F)cc2)NC(=S)N1c1ccccc1 (stereo not given) | . | . | + | -2.5 | 0.308
COc1cccc(NC(=S)N2CCCC2c2ccc(OC)c(OC)c2)c1 (stereo not given) | . | . | i | 0.7 | -0.335
CC(C)c1nnc(NC(=O)CSc2nnc(NC(=O)c3c(F)cccc3F)s2)s1 | . | . | i | -13.8 | 0.335
CCN(CC)CCNC(=S)Nc1ccc(Cl)cc1 | 90.5 | 94.8 | i | -5.9 | 0.131
COc1ccccc1N1CCN(c2nc(-c3ccccc3)cc(C(F)(F)F)n2)CC1 | 75.8 | 78.2 | i | 30.2 | 0.954
COc1cc2cc(CN(Cc3cccs3)C(=S)Nc3ccccc3)c(=O)[nH]c2cc1OC | 78.0 | 70.1 | i | 81.3* | -0.469
COC(=O)c1ccc(-n2c(C)cc(C(=O)CSc3cccc[n+]3[O-])c2C)cc1 | . | . | i | 98.0* | -0.27
CCOC(=O)c1sc(N2N=C(C)C(N=Nc3cccc(C)c3)C2=O)nc1C (stereo not given) | . | . | . | . | -0.577
CCOC(=O)C1CCN(Cc2ccc(C(=O)OC)cc2)CC1 | 95.8 | 102.5 | i | 95.1* | 0.0368
CCC(=O)N1CCN(c2ccccc2NC(=S)NC(=O)c2cccc([N+](=O)[O-])c2)CC1 | . | . | i | 61.2* | -0.213
CCOC(=O)c1ccc(N2CCN(c3ccccc3F)CC2)c(NC(=O)Nc2ccccc2)c1 | 78.4 | 70.3 | i | 97.2* | 0.641
COc1ccccc1NC(=O)N(Cc1ccccc1)C1=NCC(C)S1 (stereo not given) | 89.8 | 86.7 | i | 19.7 | -0.469
N#C/C(=C\c1ccncc1)c1nc2ccccc2c(=O)[nH]1 | . | . | i | 1.6 | -0.101
CN1CCN(S(=O)(=O)c2ccc(NC(=O)c3cccs3)cc2)CC1 | 102.8 | 95.9 | i | -5.2 | 0.985
c1ccc(COc2cccc(CNCc3cccnc3)c2)cc1 | . | . | i | 98.2* | 0.0241
COc1ccc(S(=O)(=O)N2CCC(N3CCCCC3)CC2)cc1 | 89.9 | 93.7 | i | 91.9* | -0.0227
CCCCCN1CSC(=S)N(Cc2ccccc2)C1 | 5.6* | 3.3* | i | 32.3 | -1.23
O=C(Nc1cccnc1)c1cccc(NC(=O)c2ccco2)c1 | 97.0 | 98.2 | i | 79.7* | -1.01
Cc1ccc(NC(=O)CN2C(=O)N/C(=C/c3ccc(C)o3)C2=O)cc1 | 95.6 | 96.5 | i | -2.9 | -1.02
CCC(=O)Nc1nc(-c2cc([N+](=O)[O-])cs2)cs1 | . | . | i | 90.4* | 2.4
SMILES | HCT116 bCat-KO | HCT116 PTEN-null | Autophagy mod | L major viab | Dynein transport
COc1cccc(-c2nc(-c3ccc4c(c3)-c3ccccc3S4(=O)=O)c(-c3ccccc3)[nH]2)c1OC | 90.9 | 93.6 | i | 56.7* | 0.95
CNC(=O)CNC(=O)Nc1ccc(C)cc1 | . | . | i | -3.3 | 0.867
O=C(Nc1ccc2nc(-c3ccco3)c(-c3ccco3)nc2c1)N1CCCCCC1 | 87.4 | 83.6 | i | -6.6 | -1.1
O=C(COC(=O)c1cccc(Cl)c1)Nc1cc(Cl)ccc1Oc1ccccc1 | 69.2 | 69.1 | i | -3.8 | 1.34
COc1ccc(/C=C/C(=O)NC(=S)NNC(=O)c2cnccn2)cc1 | . | . | . | . | -1.24
COc1ccc(/C=N/Nc2ccc([N+](=O)[O-])cc2S(=O)(=O)N2CCN(C)CC2)cc1 | 71.4 | 71.0 | + | 9.6 | -0.749
CCOC(=O)C1(Cc2cccc(F)c2)CCN(CC(O)CO)CC1 (stereo not given) | . | . | . | . | -0.022
OC(COCc1cccs1)CN1CCN(c2ccccn2)CC1 (stereo not given) | 99.1 | 96.6 | i | -3.9 | 0.737
COc1ccc(CCNC(=S)NC2CCN(Cc3ccccc3)CC2)cc1OC | . | . | i | 3.1 | -0.543
